MIC and IC50 data for 16 compounds are collected here from ChEMBL document CHEMBL5360637, “Ravidomycin Analogs from Streptomyces sp. Exhibit Altered Antimicrobial and Cytotoxic Selectivity” (J Nat Prod, 2023).

≈ marks a conversion by molar mass, not a printed value.

Experiment [1] relates to Pseudomonas aeruginosa. Briefly: Antibacterial activity against Pseudomonas aeruginosa PAO1 assessed as bacterial growth inhibition incubated for 24 hrs by microtiter plate reader analysis. Format: functional. An outline of the steps: (§1)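 Broth microdilution in Mueller-Hinton broth (P. aeruginosa PAO1 is the mexAB-oprM strain). Overnight cultures were diluted 1:1000 and 200 μL was added to wells holding 2 μL of compound in DMSO. Plates were incubated 24 h at room temperature under room fluorescent light, then OD600 was read. MIC was taken as the lowest concentration keeping OD600 from rising above 0.1.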

Experiment [2] has as its system Candida albicans. Nature of the experiment: Antifungal activity against Candida albicans SC5314 assessed as bacterial growth inhibition incubated for 24 hrs by microtiter plate reader analysis. Format: functional. The gist of the method: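 C. albicans was grown in RPMI 1640 with 165 mM MOPS, pH 7.0. Overnight culture was diluted 1:1000 and 200 μL was added to wells holding 2 μL of compound in DMSO. Plates were incubated 24 h at room temperature under room fluorescent light, then OD600 was read. MIC was the lowest concentration preventing OD600 from exceeding 0.1.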

For experiment [3], the system named is Staphylococcus aureus. Briefly: Antibacterial activity against Staphylococcus aureus Newman assessed as bacterial growth inhibition incubated for 24 hrs by microtiter plate reader analysis. It counts as functional. An outline of the steps:
as §1

In experiment [4] the test system is HCC1806. Briefly: Cytotoxicity against human HCC1806 cells assessed as reduction in cell viability incubated for 72 hrs by Cell-titer glo assay. Format: functional, cell-based. The following applies: HCC1806, 72 h. An outline of the steps: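 HCC1806 cells were grown in DMEM with 10% FBS, penicillin/streptomycin and 1% GlutaMax, were mycoplasma-tested and kept ≤4 weeks. Cells were seeded at 2500 per well and treated after 24 h, with six wells per dose, against a 0.1% DMSO vehicle. CellTiter-Glo 2.0 luminescence was read at 72 h. IC50 came from a log(inhibitor) vs normalized response least-squares fit of % viability relative to DMSO.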

Consider `C=Cc1cc(OC)c2c(c1)c(=O)oc1c2cc(OC)c2c(O)ccc([C@@H]3O[C@H](C)[C@H](O)[C@H](NC(C)=O)[C@H]3O)c21`, for which the minimum inhibitory concentration (MIC) in experiment [1] was over 13 µg/mL; in experiment [2] it was 13 µg/mL (≈ 24.3 µM); in experiment [3], 0.1 µg/mL (≈ 0.187 µM). In addition, in experiment [4], the IC50 was over 10000 nM.
Turning to `C=Cc1cc(OC)c2c(c1)c(=O)oc1c2cc(OC)c2c(O)ccc([C@@H]3O[C@H](C)[C@H](OC(C)=O)[C@H](N(C)C)[C@H]3O)c21`, the minimal inhibitory concentration (MIC) was found to be 13 µg/mL (≈ 23.1 µM) in experiment [1], 0.39 µg/mL (≈ 0.692 µM) in experiment [2] and 0.39 µg/mL (≈ 0.692 µM) in experiment [3]. The concentration for half-maximal inhibition (IC50) in experiment [4] is 42 nM.
For the compound `C=Cc1cc(O)c2c(c1)c(=O)oc1c2cc(OC)c2c(O)ccc([C@@H]3O[C@H](C)[C@H](O)[C@H](N(C)C)[C@H]3O)c21`, the MIC is over 13 µg/mL in experiment [1], 13 µg/mL (≈ 25.6 µM) in experiment [2] and 0.39 µg/mL (≈ 0.768 µM) in experiment [3]. Moreover, the 50% inhibitory concentration (IC50) in experiment [4] was over 10000 nM.
As for `C=Cc1cc(OC)c2c(c1)c(=O)oc1c2cc(OC)c2c(O)ccc([C@@H]3O[C@H](C)[C@H](O)[C@H](N(C)C(=O)OC)[C@H]3O)c21`, the values for the minimal inhibitory concentration (MIC) in experiment [1], in experiment [2] and in experiment [3] were 50 µg/mL (≈ 88.4 µM), 6.3 µg/mL (≈ 11.1 µM) and 0.003 µg/mL (≈ 0.0053 µM), respectively. Also, in experiment [4], the IC50 is 550 nM.
As to `C=Cc1cc(OC)c2c(c1)c(=O)oc1c2cc(OC)c2c(O)ccc([C@@H]3O[C@H](C)[C@H](O)[C@H](NC)[C@H]3O)c21`, the values for the MIC in experiment [1], in experiment [2] and in experiment [3] were 6.3 µg/mL (≈ 12.4 µM), 0.78 µg/mL (≈ 1.54 µM) and 0.049 µg/mL (≈ 0.0965 µM), respectively. Further, in experiment [4], the IC50 came to 53 nM.
The corresponding values for `C=Cc1cc(OC)c2c(c1)c(=O)oc1c2cc(OC)c2c(O)ccc([C@@H]3O[C@H](C)[C@H](O)[C@H](NC(=O)OC)[C@H]3O)c21` are 25 µg/mL (≈ 45.3 µM), 6.3 µg/mL (≈ 11.4 µM), 0.012 µg/mL (≈ 0.0218 µM) and 710 nM.
Take `C=Cc1cc(OC)c2c(c1)c(=O)oc1c2cc(OC)c2c(O)ccc([C@@H]3O[C@H](C)[C@H](OC(C)=O)[C@H](O)[C@H]3O)c21`: the MIC was found to be 50 µg/mL (≈ 93.2 µM) in experiment [1], 6.3 µg/mL (≈ 11.7 µM) in experiment [2] and 0.003 µg/mL (≈ 0.00559 µM) in experiment [3]. In experiment [4], the IC50 was determined as 5100 nM.
The corresponding values for `COc1cc2c(oc(=O)c3cc([C@H](C)O)cc(OC)c32)c2c([C@@H]3O[C@H](C)[C@H](O)[C@H](N(C)C)[C@H]3O)ccc(O)c12` are over 13 µg/mL, over 13 µg/mL, 13 µg/mL (≈ 24.1 µM) and over 10000 nM.
The like results for `C=Cc1cc(OC)c2c(c1)c(=O)oc1c2cc(OC)c2c(O)ccc([C@@H]3O[C@H](C)[C@H](O)[C@H](O)[C@H]3O)c21` were, in that order, 3.1 µg/mL (≈ 6.27 µM), 13 µg/mL (≈ 26.3 µM), 0.006 µg/mL (≈ 0.0121 µM) and 3600 nM.
For the compound `C=Cc1cc(OC)c2c(c1)c(=O)oc1c2cc(OC)c2c(O)ccc([C@@H]3O[C@H](C)[C@H](O)C[C@H]3O)c21`, the results for the MIC in experiment [1], in experiment [2] and in experiment [3] were 50 µg/mL (≈ 104 µM), 6.3 µg/mL (≈ 13.2 µM) and 0.1 µg/mL (≈ 0.209 µM), respectively. For the same compound, in experiment [4], the half-maximal inhibitory concentration (IC50) was over 10000 nM.
The like results for `CCc1cc(OC)c2c(c1)c(=O)oc1c2cc(OC)c2c(O)ccc([C@@H]3O[C@H](C)[C@H](O)[C@H](N(C)C)[C@H]3O)c21` were, in that order, over 100 µg/mL, 25 µg/mL (≈ 47.7 µM), 0.78 µg/mL (≈ 1.49 µM) and over 10000 nM.
Take `C=Cc1cc(OC)c2c(c1)c(=O)oc1c2cc(OC)c2c(O)ccc([C@@H]3O[C@H](C)[C@H](O)[C@H](N(C)C)[C@H]3O)c21`: the MIC in experiment [1] was 3.1 µg/mL (≈ 5.94 µM); in experiment [2] it was 0.78 µg/mL (≈ 1.5 µM); in experiment [3], 0.006 µg/mL (≈ 0.0115 µM). Besides, in experiment [4], the IC50 came out at 81 nM.
The like results for `C=Cc1cc(OC)c2c(c1)c(=O)oc1c2cc(OC)c2c(O)ccc([C@@H]3O[C@H](C)[C@H](O)[C@H](O)[C@H]3OC(C)=O)c21` were, in that order, over 100 µg/mL, over 25 µg/mL, 0.049 µg/mL (≈ 0.0913 µM) and 870 nM.
The corresponding values for `COc1cc2c(oc(=O)c3cc(C)cc(OC)c32)c2c([C@@H]3O[C@H](C)[C@H](O)[C@H](N(C)C)[C@H]3O)ccc(O)c12` are over 100 µg/mL, 100 µg/mL (≈ 196 µM), 1.6 µg/mL (≈ 3.14 µM) and 3600 nM.
On to `C=Cc1cc(OC)c2c(c1)c(=O)oc1c2cc(OC)c2c(O)ccc([C@@H]3O[C@H](C)[C@H](O)[C@H](N(C)C(C)=O)[C@H]3O)c21`, for which the results for the MIC in experiment [1], in experiment [2] and in experiment [3] were 50 µg/mL (≈ 91 µM), 13 µg/mL (≈ 23.7 µM) and 0.006 µg/mL (≈ 0.0109 µM), respectively. Moreover, the IC50 in experiment [4] came out at 1700 nM.
The corresponding values for `C=Cc1cc(OC)c2c(c1)c(=O)oc1c2cc(OC)c2c(O)ccc([C@@H]3O[C@H](C)[C@H](O)[C@H](OC(C)=O)[C@H]3O)c21` are over 100 µg/mL, 6.3 µg/mL (≈ 11.7 µM), 0.006 µg/mL (≈ 0.0112 µM) and 370 nM.
